In ChEMBL document CHEMBL2163281, “p-(4-Azipentyl)propofol: a potent photoreactive general anesthetic derivative of propofol” (J Med Chem, 2011):
Values after ≈ are worked out from the molar mass of the structure shown. Active and inactive are the calls of the source. The rule behind the calls is not given here.

Legend:
[1] = biological target: T1, GABA-A receptor; alpha-1/beta-3/gamma-2 (Homo sapiens) (UniProt P14867+P18507+P28472); assay: Increase of [3H]-flunitrazepam binding to alpha1beta3gamma2 GABAA receptor expressed in HEK293S-TetR cells up to 400 uM after 1 hr by liquid scintillation counting; type: cell-based
How it was run: (§1)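 Membranes from HEK293S-TetR cells expressing α1β3γ2 GABAA receptors (200 μg protein) in 10 mM phosphate pH 7.4, 200 mM KCl, 1 mM EDTA. Incubated with 3 nM [3H]muscimol or 1.5 nM [3H]flunitrazepam plus drug for 1 h at 4°C. Nonspecific binding was set with 1 mM GABA or 1 mM flurazepam. Filtered onto PEI-treated filters, then scintillation-counted; triplicates.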

[2] = Aqueous solubility of the compound in water
[3] = Antagonist activity at Torpedo californica nACh receptor expressed in Xenopus oocytes assessed as inhibition of acetylcholine-induced current response; type: functional, cell-based; conditions: Tetronarce californica, Oocyte
How it was run: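 Torpedo nACh receptor cRNA (2α:1β:1γ:1δ, ~25 ng) injected into Xenopus oocytes. Two-electrode clamp at −50 mV in ND96. Currents were evoked by 10 μM ACh (~EC20), then by ACh plus 1–100 μM drug for 15–20 s with ~3 min washes. Currents were normalized to the ACh response and fit to a logistic inhibition equation; 3 oocytes.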

[4] = biological target: T2, GABA-A receptor; agonist GABA site (Homo sapiens) (UniProt P14867+P47870+P28472+P48169+P34903+P18505+P47869+P31644+Q16445); assay: Agonist activity at human alpha1beta2gamma2L GABAA receptor expressed in Xenopus oocytes assessed as potentiation of channel current response by two-electrode voltage clamp electrophysiology assay relative to control; type: functional, cell-based; conditions: Oocyte
[5] = biological target: T1, GABA-A receptor; alpha-1/beta-3/gamma-2 (Homo sapiens); assay: Increase of [3H]-flunitrazepam binding to alpha1beta3gamma2 GABAA receptor expressed in HEK293S-TetR cells at 0.1 to 40 uM after 1 hr by liquid scintillation counting relative to control; type: cell-based; how it was run: as §1
[6] = biological target: GABA-A receptor; agonist GABA site; assay: Agonist activity at human alpha1beta2gamma2L GABAA receptor expressed in Xenopus oocytes assessed as potentiation of GABA-induced current response by two-electrode voltage clamp electrophysiology assay; type: functional, cell-based; conditions: oocyte
[7] = biological target: T1, GABA-A receptor; alpha-1/beta-3/gamma-2 (Homo sapiens); assay: Increase of [3H]-flunitrazepam binding to alpha1beta3gamma2 GABAA receptor expressed in HEK293S-TetR cells at >30 uM after 1 hr by liquid scintillation counting; type: cell-based; how it was run: as §1
[8] = biological target: GABA-A receptor; agonist GABA site; assay: Agonist activity at human alpha1beta2gamma2L GABAA receptor expressed in Xenopus oocytes assessed as potentiation of channel current response by two-electrode voltage clamp electrophysiology assay; type: functional, cell-based; conditions: oocyte
[9] = biological target: T1, GABA-A receptor; alpha-1/beta-3/gamma-2 (Homo sapiens); assay: Increase of [3H]muscimol binding to alpha1beta3gamma2 GABAA receptor expressed in HEK293S-TetR cells after 1 hr by liquid scintillation counting relative to control; type: cell-based; how it was run: as §1
Xenopus laevis = assay: Anesthetic activity in Xenopus laevis tadpoles assessed as loss of righting reflexes; type: functional, organism-based; conditions: Tadpole
How it was run: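 Xenopus tadpoles in groups of 5 were held in 2.5 mM Tris HCl pH 7.4 under low light at seven concentrations from 1.0 to 20 μM, with ethanol ≤5 mM. Each animal was flipped every 10 min until a stable response, usually at 40 min. LoRR meant failure to right within 5 s. Only animals that recovered overnight were analysed. Quantal scores were fit to a logistic equation.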

[10] = biological target: T3, 43 kDa receptor-associated protein of the synapse (Homo sapiens) (UniProt Q13702); assay: Binding affinity to RAPsyn assessed as photoincorporation at 1.7 uM by SDS-PAGE followed by fluorography analysis; conditions: tested as the 3H-labelled form
T3 sequence (whole entry): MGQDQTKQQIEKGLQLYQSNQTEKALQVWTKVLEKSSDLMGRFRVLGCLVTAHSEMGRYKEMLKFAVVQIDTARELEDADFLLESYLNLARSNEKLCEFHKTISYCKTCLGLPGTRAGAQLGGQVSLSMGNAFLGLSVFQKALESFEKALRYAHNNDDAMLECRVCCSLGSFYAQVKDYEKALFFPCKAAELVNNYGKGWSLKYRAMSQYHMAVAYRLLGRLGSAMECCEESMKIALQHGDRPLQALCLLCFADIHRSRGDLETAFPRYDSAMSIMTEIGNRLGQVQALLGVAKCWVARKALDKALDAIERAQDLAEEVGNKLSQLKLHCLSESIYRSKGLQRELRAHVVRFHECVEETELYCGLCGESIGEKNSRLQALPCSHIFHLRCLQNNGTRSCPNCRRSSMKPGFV
How it was run: (§2)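 Torpedo californica electric-organ nACh receptor-rich membranes at 2 mg/mL in Torpedo saline pH 7.0 with 1 mM oxidized glutathione. Membranes were equilibrated 30 min with 1.7 μM [3H]ligand alone or with 100 μM tetracaine, 100 μM phencyclidine, 300 μM propofol and/or 1 mM carbamylcholine. Samples were UV-irradiated at 365 nm on ice for 30 min. Read-out: 8% SDS-PAGE, fluorography (2 weeks) and scintillation counting of gel bands.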

Tetronarce californica [11] = assay: Binding affinity to Torpedo californica nACh-gamma receptor assessed as photoincorporation at 1.7 uM by SDS-PAGE followed by fluorography analysis; conditions: tested as the 3H-labelled form; how it was run: as §2
Tetronarce californica [12] = assay: Binding affinity to Torpedo californica nACh-delta receptor assessed as photoincorporation at 1.7 uM by SDS-PAGE followed by fluorography analysis; conditions: tested as the 3H-labelled form; how it was run: as §2
Tetronarce californica [13] = assay: Binding affinity to Torpedo californica nACh-alpha receptor assessed as photoincorporation at 1.7 uM by SDS-PAGE followed by fluorography analysis in presence of carbamylcholine; conditions: tested as the 3H-labelled form; how it was run: as §2
Tetronarce californica [14] = assay: Binding affinity to Torpedo californica nACh-alpha receptor assessed as decrease photoincorporation at 1.7 uM by SDS-PAGE followed by fluorography analysis in presence of carbamylcholine and phencyclidine; design: scale not given: the % may be the effect or the level left; conditions: tested as the 3H-labelled form; how it was run: as §2
Tetronarce californica [15] = assay: Binding affinity to Torpedo californica nACh-gamma receptor assessed as photoincorporation at 1.7 uM by SDS-PAGE followed by fluorography analysis in presence of carbamylcholine; conditions: tested as the 3H-labelled form; how it was run: as §2
Tetronarce californica [16] = assay: Binding affinity to Torpedo californica nACh-delta receptor assessed as photoincorporation at 1.7 uM by SDS-PAGE followed by fluorography analysis in presence of phencyclidine; conditions: tested as the 3H-labelled form; how it was run: as §2
[17] = biological target: T2, GABA-A receptor; agonist GABA site (Homo sapiens); assay: Agonist activity at human alpha1beta2gamma2L GABAA receptor expressed in Xenopus oocytes assessed as potentiation of GABA-induced current response at 100 uM by two-electrode voltage clamp electrophysiology assay relative to control; type: functional, cell-based; conditions: Oocyte
Tetronarce californica [18] = assay: Binding affinity to Torpedo californica nACh-beta receptor assessed as photoincorporation at 1.7 uM by SDS-PAGE followed by fluorography analysis in presence of carbamylcholine; conditions: tested as the 3H-labelled form; how it was run: as §2
[19] = biological target: T2, GABA-A receptor; agonist GABA site (Homo sapiens); assay: Agonist activity at human alpha1beta2gamma2L GABAA receptor expressed in Xenopus oocytes assessed as potentiation of GABA-induced current response at 6 uM by two-electrode voltage clamp electrophysiology assay relative to control; type: functional, cell-based; conditions: Oocyte
[20] = Binding affinity to VDAC assessed as photoincorporation at 1.7 uM by SDS-PAGE followed by fluorography analysis; conditions: tested as the 3H-labelled form; how it was run: as §2
Tetronarce californica [21] = assay: Binding affinity to Torpedo californica nACh-gamma receptor assessed as photoincorporation at 1.7 uM by SDS-PAGE followed by fluorography analysis in presence of tetracaine; conditions: tested as the 3H-labelled form; how it was run: as §2
Tetronarce californica [22] = assay: Binding affinity to Torpedo californica nACh-gamma receptor assessed as photoincorporation at 1.7 uM by SDS-PAGE followed by fluorography analysis in presence of phencyclidine; conditions: tested as the 3H-labelled form; how it was run: as §2
Tetronarce californica [23] = assay: Binding affinity to Torpedo californica nACh-beta receptor assessed as photoincorporation at 1.7 uM by SDS-PAGE followed by fluorography analysis; conditions: tested as the 3H-labelled form; how it was run: as §2
Tetronarce californica [24] = assay: Binding affinity to Torpedo californica nACh-beta receptor assessed as photoincorporation at 1.7 uM by SDS-PAGE followed by fluorography analysis in presence of propofol; conditions: tested as the 3H-labelled form; how it was run: as §2
[25] = Chemical stability of the compound in 0.01 M Tris-HCl buffer at pH 7.4 at 4 degC after 2.5 days; type: physicochemical; conditions: pH 7.4, 60 h
How it was run: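 Held near saturation in buffer at 4°C for at least 2.5 days, then analysed by reverse-phase HPLC.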

Tetronarce californica [26] = assay: Binding affinity to Torpedo californica nACh-beta receptor assessed as photoincorporation at 1.7 uM by SDS-PAGE followed by fluorography analysis in presence of tetracaine; conditions: tested as the 3H-labelled form; how it was run: as §2
Tetronarce californica [27] = assay: Binding affinity to Torpedo californica nACh-alpha receptor assessed as increase photoincorporation at 1.7 uM by SDS-PAGE followed by fluorography analysis in presence of carbamylcholine and propofol; conditions: tested as the 3H-labelled form; how it was run: as §2
Tetronarce californica [28] = assay: Binding affinity to Torpedo californica nACh-delta receptor assessed as photoincorporation at 1.7 uM by SDS-PAGE followed by fluorography analysis in presence of tetracaine; conditions: tested as the 3H-labelled form; how it was run: as §2
Tetronarce californica [29] = assay: Binding affinity to Torpedo californica nACh-delta receptor assessed as photoincorporation at 1.7 uM by SDS-PAGE followed by fluorography analysis in presence of carbamylcholine; conditions: tested as the 3H-labelled form; how it was run: as §2
Tetronarce californica [30] = assay: Binding affinity to Torpedo californica nACh-beta receptor assessed as photoincorporation at 1.7 uM by SDS-PAGE followed by fluorography analysis in presence of phencyclidine; conditions: tested as the 3H-labelled form; how it was run: as §2
Tetronarce californica [31] = assay: Binding affinity to Torpedo californica nACh-delta receptor assessed as photoincorporation at 1.7 uM by SDS-PAGE followed by fluorography analysis in presence of propofol; conditions: tested as the 3H-labelled form; how it was run: as §2
[32] = Aqueous solubility of the compound in 0.01 M Tris-HCl buffer at pH 7.4; type: physicochemical
[33] = Binding affinity to Na+/K+ ATPase alpha assessed as photoincorporation at 1.7 uM by SDS-PAGE followed by fluorography analysis; conditions: tested as the 3H-labelled form; how it was run: as §2
Tetronarce californica [34] = assay: Binding affinity to Torpedo californica nACh-gamma receptor assessed as photoincorporation at 1.7 uM by SDS-PAGE followed by fluorography analysis in presence of propofol; conditions: tested as the 3H-labelled form; how it was run: as §2

CC(C)c1cccc(C(C)C)c1O [PROPOFOL]
Activity [1]: inactive | solubility [2]: 1000 µM (≈ 178 µg/mL) | IC50 [3]: 7.3 µM | Activity [4]: 45% | fold change (FC) [5]: 2 | EC50 [6]: 5.2 µM | Activity [7]: inactive | EC50 [8]: 50 µM | fold change (FC) [9]: 2.4 | EC50 (Xenopus laevis): 2.2 µM

CC(C)c1cc(CCCC2(C)N=N2)cc(C(C)C)c1O
Activity [10]: Active | Activity [1]: inactive | Activity (Tetronarce californica [11]): Active | Activity (Tetronarce californica [12]): Active | Activity (Tetronarce californica [13]): 100% | Activity (Tetronarce californica [14]): 20% | Activity (Tetronarce californica [15]): < 20% | Activity (Tetronarce californica [16]): < 20% | fold change (FC) [17]: 20 | IC50 [3]: 4 µM | Activity [4]: 10% | Activity (Tetronarce californica [18]): < 20% | fold change (FC) [19]: 9 | Activity [20]: Active | fold change (FC) [5]: 1.6 | Activity (Tetronarce californica [21]): < 20% | Activity (Tetronarce californica [22]): < 20% | EC50 [6]: 4.5 µM | Activity (Tetronarce californica [23]): Active | Activity (Tetronarce californica [24]): < 20% | Activity [7]: Active | Stability [25]: Stable | Activity (Tetronarce californica [26]): < 20% | Activity (Tetronarce californica [27]): 20% | Activity (Tetronarce californica [28]): < 20% | EC50 [8]: 15 µM | fold change (FC) [9]: 1.6 | Activity (Tetronarce californica [29]): < 20% | Activity (Tetronarce californica [30]): < 20% | Activity (Tetronarce californica [31]): < 20% | EC50 (Xenopus laevis): 3.2 µM | solubility [32]: 73 µM (≈ 20 µg/mL) | Activity [33]: Active | Activity (Tetronarce californica [34]): < 20%
